Results published in ChEMBL document CHEMBL1154747, “Synthesis and cytotoxic evaluation of beta-alkyl or beta-aryl-delta-methyl-alpha-methylene-delta-lactones. Comparison with the corresponding gamma-lactones” (Eur J Med Chem, 2010).

Tests used:
Assay type in all cases: functional, cell-based
[1] = system: NALM-6; assay: Cytotoxicity against human NALM6 cells after 48 hrs by MTT assay; settings: NALM-6, 48 h
Procedure, shortened: (§1)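 HL-60 (promyelocytic) and NALM-6 (lymphoblastic) human leukemia cells in RPMI 1640 with 10% heat-inactivated FBS, streptomycin/penicillin, 37 °C, 5% CO2; exponentially growing cells seeded 8 × 10^3/well. Compounds from fresh DMSO stocks diluted in medium, 10^-7 to 10^-3 M, 46 h, then MTT 2 h; formazan dissolved in 20% SDS/50% DMF pH 4.7, A562/630. IC50 from concentration-response curves, ≥3 experiments.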

[2] = system: HL-60; assay: Cytotoxicity against human HL60 cells after 48 hrs by MTT assay; settings: HL-60, 48 h; procedure, shortened: as §1
[3] = system: L1210; assay: Cytotoxicity against mouse L1210 cells after 48 hrs by MTT assay; settings: L1210, 48 h
Procedure, shortened: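 Mouse L-1210 leukemia cells in RPMI 1640 with 10% FCS, gentamycin 50 µg/mL and 0.02 M HEPES; seeded at 1.5 × 10^3 cells/mL, drug added after 24 h, then 48 h further incubation. Cell number relative to untreated control by tetrazolium dye method; IC50 from concentration-survival curves by non-linear (quasi-Newton) fitting, mean of at least three experiments.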

SMILES	IC50 [1]	IC50 [2]	IC50 [3]
C=C1C(=O)OC(C)CC1C(C)C (stereo not drawn)	56.4 µM	61.2 µM	44.4 µM
C=C1C(=O)O[C@H](C)[C@@H]1c1ccc2c(c1)OCO2 (relative stereo)	4.7 µM	33.3 µM	1.4 µM
C=C1C(=O)O[C@H](C)[C@@H]1c1ccc(C)cc1 (relative stereo)	5.97 µM	5.62 µM	5.5 µM
C=C1C(=O)O[C@@H](C)[C@@H]1c1ccc(OC)cc1 (relative stereo)	5.42 µM	5.56 µM	1.95 µM
C=C1C(=O)OC(C)CC1c1ccc(Br)cc1 (stereo not drawn)	4.51 µM	4.77 µM	1.75 µM
C=C1C(=O)O[C@@H](C)[C@@H]1c1ccc(C)cc1 (relative stereo)	4.39 µM	5.01 µM	1.5 µM
C=C1C(=O)O[C@@H](C)[C@@H]1c1ccc2c(c1)OCO2 (relative stereo)	5 µM	5.35 µM	0.8 µM
C=C1C(=O)OC(C)CC1c1ccccc1OC (stereo not drawn)	6.26 µM	6.44 µM	2.1 µM
C=C1C(=O)OC(C)CC1c1ccc([N+](=O)[O-])cc1 (stereo not drawn)	3.42 µM	6.12 µM	1.2 µM
C=C1C(=O)OC(C)CC1c1ccc2c(c1)OCO2 (stereo not drawn)	5.46 µM	5.52 µM	7 µM
C=C1C(=O)O[C@H](C)[C@@H]1c1ccc([N+](=O)[O-])cc1	3.77 µM	21.7 µM	1.9 µM
C=C1C(=O)O[C@H](C)[C@@H]1c1ccc(Br)cc1 (relative stereo)	4.25 µM	4.28 µM	7.8 µM
C=C1C(=O)O[C@H](C)[C@@H]1c1ccc(OC)cc1 (relative stereo)	5.59 µM	4.82 µM	4.4 µM
C=C1C(=O)OC(C)CC1c1ccc(OC)cc1 (stereo not drawn)	5.76 µM	5.95 µM	0.8 µM
C=C1C(=O)OC(C)CC1C1CCCCC1 (stereo not drawn)	15.8 µM	40.6 µM	13 µM
C=C1C(=O)O[C@@H](C)[C@@H]1c1ccc(Br)cc1 (relative stereo)	1.1 µM	6.66 µM	0.58 µM
